Results: ChEMBL document CHEMBL1153766, “Regioselective reaction: synthesis and pharmacological study of Mannich bases containing ibuprofen moiety” (2009)
Active and inactive are the calls of the source. The calls are words filed in the database; no cut-off is given here.

The compounds below were run on Rattus norvegicus (assay: Antiinflammatory activity against Wistar albino rat assessed as inhibition of carrageenan-induced paw edema at 20 mg/kg, po administered 30 mins prior to carrageenan challenge measured after 0.5 hrs).
Assay type: functional
In short: (§1)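 Carrageenan paw oedema in Wistar albino rats (Winter method). Compounds given orally at 20 mg/kg as a suspension in 1% carboxymethyl cellulose, 30 min before 0.1 mL of 1% w/v carrageenan injected into the plantar region of the paw. Paw volume measured by plethysmography at 30, 60, 90, 120, 150 and 180 min. Inhibition calculated relative to vehicle controls. Mean ± SEM.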
`CC(C)Cc1ccc(C(C)c2nnc(S)n2N)cc1` (stereo not drawn) was tested, and the inhibition in vivo at 20 mg/kg was 30%. Work on `CC(C)Cc1ccc(C(C)c2nnc(S)n2/N=C/c2ccc(Br)cc2)cc1` (stereo not drawn) yielded an inhibition in vivo at 20 mg/kg of 0%. In the case of `O=C(O)Cc1ccccc1Nc1c(Cl)cccc1Cl` [DICLOFENAC], the inhibition in vivo at 20 mg/kg is reported as 83%. `CC(C)Cc1ccc(C(C)c2nn(CN(c3ccccc3)c3ccccc3)c(=S)n2/N=C/c2ccc(Br)cc2)cc1` (stereo not drawn) showed an inhibition in vivo at 20 mg/kg of 9%. For `CC(C)Cc1ccc(C(C)c2nnc(S)n2/N=C/c2ccc(Cl)cc2)cc1` (stereo not drawn), the inhibition in vivo at 20 mg/kg was 62%.

Each compound was assayed on Rattus norvegicus (assay: Antiinflammatory activity against Wistar albino rat assessed as inhibition of carrageenan-induced paw edema at 20 mg/kg, po administered 30 mins prior to carrageenan challenge measured after 3 hrs).
Assay type: functional
In short: as §1
With `CC(C)Cc1ccc(C(C)c2nnc(S)n2N)cc1` (stereo not drawn) the inhibition in vivo at 20 mg/kg was 56%. Work on `CC(C)Cc1ccc(C(C)c2nnc(S)n2/N=C/c2ccc(Br)cc2)cc1` (stereo not drawn) yielded an inhibition in vivo at 20 mg/kg of 72%. Work on `O=C(O)Cc1ccccc1Nc1c(Cl)cccc1Cl` [DICLOFENAC] yielded an inhibition in vivo at 20 mg/kg of 65%. `CC(C)Cc1ccc(C(C)c2nn(CN(c3ccccc3)c3ccccc3)c(=S)n2/N=C/c2ccc(Br)cc2)cc1` (stereo not drawn) gave an inhibition in vivo at 20 mg/kg of 57%. In the case of `CC(C)Cc1ccc(C(C)c2nnc(S)n2/N=C/c2ccc(Cl)cc2)cc1` (stereo not drawn), the inhibition in vivo at 20 mg/kg is reported as 64%.

Each compound was assayed on Aspergillus (assay: Antimicrobial activity against Aspergillus at 1000 ug after 24 to 48 hrs by well diffusion method).
Assay type: functional, organism-based
In short: (§2)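 Agar well diffusion against Staphylococcus aureus, Escherichia coli and Aspergillus. Compounds dissolved in DMF (10 mg in 10 mL), and the solution placed into wells cut with a borer. Plates incubated at 37 °C for 24–48 h, then inspected.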
In the case of `CC(C)Cc1ccc(C(C)c2nnc(S)n2N)cc1` (stereo not drawn), the Activity is reported as “inactive”. In the case of `CC(C)Cc1ccc(C(C)c2nnc(S)n2/N=C/c2ccc(Br)cc2)cc1` (stereo not drawn), the Activity is reported as “inactive”. With `CC(C)Cc1ccc(C(C)c2nn(CN(c3ccccc3)c3ccccc3)c(=S)n2/N=C/c2ccc(Br)cc2)cc1` (stereo not drawn) the Activity was “inactive”. For `CC(C)Cc1ccc(C(C)c2nnc(S)n2/N=C/c2ccc(Cl)cc2)cc1` (stereo not drawn), the Activity was “inactive”.

Each compound was assayed on Rattus norvegicus (assay: Antiinflammatory activity against Wistar albino rat assessed as inhibition of carrageenan-induced paw edema at 20 mg/kg, po administered 30 mins prior to carrageenan challenge measured after 1 hrs).
Assay type: functional
In short: as §1
`CC(C)Cc1ccc(C(C)c2nnc(S)n2N)cc1` (stereo not drawn) showed an inhibition in vivo at 20 mg/kg of 32%. `CC(C)Cc1ccc(C(C)c2nnc(S)n2/N=C/c2ccc(Br)cc2)cc1` (stereo not drawn) was tested, and the inhibition in vivo at 20 mg/kg was 16%. With `O=C(O)Cc1ccccc1Nc1c(Cl)cccc1Cl` [DICLOFENAC] the inhibition in vivo at 20 mg/kg was 59%. `CC(C)Cc1ccc(C(C)c2nn(CN(c3ccccc3)c3ccccc3)c(=S)n2/N=C/c2ccc(Br)cc2)cc1` (stereo not drawn) gave an inhibition in vivo at 20 mg/kg of 10%. `CC(C)Cc1ccc(C(C)c2nnc(S)n2/N=C/c2ccc(Cl)cc2)cc1` (stereo not drawn) showed an inhibition in vivo at 20 mg/kg of 49%.

The compounds below were run on Rattus norvegicus (assay: Antiinflammatory activity against Wistar albino rat assessed as inhibition of carrageenan-induced paw edema at 20 mg/kg, po administered 30 mins prior to carrageenan challenge measured after 1.5 hrs).
Assay type: functional
In short: as §1
`CC(C)Cc1ccc(C(C)c2nnc(S)n2N)cc1` (stereo not drawn) showed an inhibition in vivo at 20 mg/kg of 46%. In the case of `CC(C)Cc1ccc(C(C)c2nnc(S)n2/N=C/c2ccc(Br)cc2)cc1` (stereo not drawn), the inhibition in vivo at 20 mg/kg is reported as 65%. `O=C(O)Cc1ccccc1Nc1c(Cl)cccc1Cl` [DICLOFENAC] gave an inhibition in vivo at 20 mg/kg of 70%. For `CC(C)Cc1ccc(C(C)c2nn(CN(c3ccccc3)c3ccccc3)c(=S)n2/N=C/c2ccc(Br)cc2)cc1` (stereo not drawn), the inhibition in vivo at 20 mg/kg was 38%. `CC(C)Cc1ccc(C(C)c2nnc(S)n2/N=C/c2ccc(Cl)cc2)cc1` (stereo not drawn) gave an inhibition in vivo at 20 mg/kg of 52%.

What follows are compounds tested on Mus musculus (assay: Analgesic activity against Swiss albino mouse assessed as increase in paw licking or jump response at 10 mg/kg, po after 1.5 hrs by hot plate method).
Assay type: functional
In short: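 Hot-plate test in Swiss albino mice, 6 per group. Compounds given orally by gavage as a suspension in 1% carboxymethyl cellulose, 10 mg/kg. Animals placed on a plate held at 55 ± 1 °C, with paw licking or jumping as the end point. Reaction time recorded at 30, 60 and 90 min after dosing. Percentage increase in reaction time calculated using the maximum tolerated reaction time. Mean ± SEM.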
Compound `O=C(O)Cc1ccccc1Nc1c(Cl)cccc1Cl` [DICLOFENAC] has an Activity of 79.24%.

These compounds were tested on Rattus norvegicus (assay: Antiinflammatory activity against Wistar albino rat assessed as inhibition of carrageenan-induced paw edema at 20 mg/kg, po administered 30 mins prior to carrageenan challenge measured after 2 hrs).
Assay type: functional
In short: as §1
Work on `CC(C)Cc1ccc(C(C)c2nnc(S)n2N)cc1` (stereo not drawn) yielded an inhibition in vivo at 20 mg/kg of 45%. `CC(C)Cc1ccc(C(C)c2nnc(S)n2/N=C/c2ccc(Br)cc2)cc1` (stereo not drawn) was tested, and the inhibition in vivo at 20 mg/kg was 60%. In the case of `O=C(O)Cc1ccccc1Nc1c(Cl)cccc1Cl` [DICLOFENAC], the inhibition in vivo at 20 mg/kg is reported as 87%. Work on `CC(C)Cc1ccc(C(C)c2nn(CN(c3ccccc3)c3ccccc3)c(=S)n2/N=C/c2ccc(Br)cc2)cc1` (stereo not drawn) yielded an inhibition in vivo at 20 mg/kg of 38%. `CC(C)Cc1ccc(C(C)c2nnc(S)n2/N=C/c2ccc(Cl)cc2)cc1` (stereo not drawn) gave an inhibition in vivo at 20 mg/kg of 57%.

The compounds below were run on Rattus norvegicus (assay: Antiinflammatory activity against Wistar albino rat assessed as inhibition of carrageenan-induced paw edema at 20 mg/kg, po administered 30 mins prior to carrageenan challenge measured after 2.5 hrs).
Assay type: functional
In short: as §1
Compound `CC(C)Cc1ccc(C(C)c2nnc(S)n2N)cc1` (stereo not drawn) has an inhibition in vivo at 20 mg/kg of 50%. `CC(C)Cc1ccc(C(C)c2nnc(S)n2/N=C/c2ccc(Br)cc2)cc1` (stereo not drawn) gave an inhibition in vivo at 20 mg/kg of 70%. With `O=C(O)Cc1ccccc1Nc1c(Cl)cccc1Cl` [DICLOFENAC] the inhibition in vivo at 20 mg/kg was 69%. `CC(C)Cc1ccc(C(C)c2nn(CN(c3ccccc3)c3ccccc3)c(=S)n2/N=C/c2ccc(Br)cc2)cc1` (stereo not drawn) gave an inhibition in vivo at 20 mg/kg of 57%. `CC(C)Cc1ccc(C(C)c2nnc(S)n2/N=C/c2ccc(Cl)cc2)cc1` (stereo not drawn) gave an inhibition in vivo at 20 mg/kg of 62%.

These compounds were tested on Staphylococcus aureus (assay: Antimicrobial activity against Staphylococcus aureus at 1000 ug after 24 to 48 hrs by well diffusion method).
Assay type: functional, organism-based
In short: as §2
With `CC(C)Cc1ccc(C(C)c2nnc(S)n2N)cc1` (stereo not drawn) the Activity was “inactive”. In the case of `CC(C)Cc1ccc(C(C)c2nnc(S)n2/N=C/c2ccc(Br)cc2)cc1` (stereo not drawn), the Activity is reported as “inactive”. In the case of `CC(C)Cc1ccc(C(C)c2nn(CN(c3ccccc3)c3ccccc3)c(=S)n2/N=C/c2ccc(Br)cc2)cc1` (stereo not drawn), the Activity is reported as “inactive”. With `CC(C)Cc1ccc(C(C)c2nnc(S)n2/N=C/c2ccc(Cl)cc2)cc1` (stereo not drawn) the Activity was “inactive”.

These compounds were tested on Escherichia coli (assay: Antimicrobial activity against Escherichia coli at 1000 ug after 24 to 48 hrs by well diffusion method).
Assay type: functional, organism-based
In short: as §2
With `CC(C)Cc1ccc(C(C)c2nnc(S)n2N)cc1` (stereo not drawn) the Activity was “inactive”. With `CC(C)Cc1ccc(C(C)c2nnc(S)n2/N=C/c2ccc(Br)cc2)cc1` (stereo not drawn) the Activity was “inactive”. In the case of `CC(C)Cc1ccc(C(C)c2nn(CN(c3ccccc3)c3ccccc3)c(=S)n2/N=C/c2ccc(Br)cc2)cc1` (stereo not drawn), the Activity is reported as “inactive”. `CC(C)Cc1ccc(C(C)c2nnc(S)n2/N=C/c2ccc(Cl)cc2)cc1` (stereo not drawn) was tested, and the Activity was “inactive”.
